Assay results reported in article PMC3623729 (Journal of medicinal chemistry, 2013).
“Also recorded” adds a separate entry of the source.

Columns and labels:
[1] = tested on: MCF-7 breast cancer cells; settings: cited from earlier work
VDR [2] = biological target: T1, VDR (Homo sapiens, UniProt P11473); experiment: VDR ultrafiltration affinity assay; type: binding
T1 sequence (P11473 1-427): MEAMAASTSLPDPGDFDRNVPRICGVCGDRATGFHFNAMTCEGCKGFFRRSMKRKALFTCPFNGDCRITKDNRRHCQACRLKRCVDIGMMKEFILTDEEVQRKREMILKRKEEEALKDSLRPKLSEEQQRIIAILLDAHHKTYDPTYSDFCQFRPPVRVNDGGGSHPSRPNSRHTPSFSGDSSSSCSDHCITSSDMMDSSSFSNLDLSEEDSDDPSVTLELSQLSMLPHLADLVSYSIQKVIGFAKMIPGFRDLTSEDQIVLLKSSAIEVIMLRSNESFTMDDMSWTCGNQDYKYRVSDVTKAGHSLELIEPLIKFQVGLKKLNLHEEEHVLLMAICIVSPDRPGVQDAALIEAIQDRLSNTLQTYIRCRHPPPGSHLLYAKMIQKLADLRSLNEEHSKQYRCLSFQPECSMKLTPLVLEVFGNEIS
In short: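 Commercial VDR in storage buffer incubated with test ligand for 30 min at 37 °C, dark, shaking. Ultrafiltered at 12,000 × g, 4 °C, rinsed with ice-cold 50 mM ammonium acetate, 0.1 mM NaCl, pH 8.0. Bound ligand released in methanol with genistein internal standard, dried under N2, analysed by LC-ion trap TOF MS, both polarities, m/z 100–1500. Controls were boiled hVDR or no protein, with lithocholic acid and curcumin as positives.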

[3] = cited from earlier work
human RXRα = biological target: T2, human RXRα (Homo sapiens, UniProt P19793); experiment: RXRE-luciferase reporter gene assay; type: cell-based; settings: for Max IR: maximum induction ratio observed: compounds tested at variable concentrations
T2 sequence (P19793 1-462): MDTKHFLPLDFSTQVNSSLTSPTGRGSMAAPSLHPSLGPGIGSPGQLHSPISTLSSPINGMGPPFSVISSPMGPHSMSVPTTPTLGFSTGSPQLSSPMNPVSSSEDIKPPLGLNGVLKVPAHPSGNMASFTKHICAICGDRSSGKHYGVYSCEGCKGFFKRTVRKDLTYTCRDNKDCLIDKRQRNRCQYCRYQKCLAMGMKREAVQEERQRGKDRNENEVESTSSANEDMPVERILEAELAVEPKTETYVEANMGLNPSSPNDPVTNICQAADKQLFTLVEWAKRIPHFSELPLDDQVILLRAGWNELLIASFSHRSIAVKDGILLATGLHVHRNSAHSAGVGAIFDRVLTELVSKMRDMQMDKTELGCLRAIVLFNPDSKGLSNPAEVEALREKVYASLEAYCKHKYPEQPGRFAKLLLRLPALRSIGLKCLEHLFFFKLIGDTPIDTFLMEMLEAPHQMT

VDR [4] = biological target: T1, VDR; experiment: Competitive binding against curcumin for VDR; settings: equimolar concentration
COS-1 cells = experiment: % Cell Survival; type: cell-based; settings: concentration not given

Row | SMILES | Positive VDR signal (VDR [2]) | RXR activity in words (active / inactive) (human RXRα) | also measured
1 | NCCCn1c2c(c3ccc(N)cc3c1=O)C(=O)c1ccccc1-2 [Compound 3, 3-Amino-6-(3'-aminopropyl)-5H-indeno[1,2-c]isoquinoline-5,11-(6H)dione] | 1903415 | high activity | apoptosis in MCF-7 cells [1]: induce apoptosis in MCF-7 breast cancer cells in a dose-dependent manner; metabolism of the ketone group [3]: metabolized to an alcohol, which renders the compound inactive; competition with curcumin for binding to VDR (VDR [4]): did not compete
2 | CCOC(=O)CNc1ccc2c3c(n(CCCN)c(=O)c2c1)-c1ccccc1C3=O [Compound 62] | 152467 | – | –
3 | NCCCn1c2c(c3ccccc3c1=O)C(=O)c1ccccc1-2 [Compound 79] | 4013179 | high activity | % Cell Survival (COS-1 cells; Table 3): 52.5%; EC50 (human RXRα): 10.2 µM
4 | NCCCCn1c2c(c3ccccc3c1=O)C(=O)c1ccccc1-2 [Compound 80] | 3320824 | – | –
5 | NCCCCCn1c2c(c3ccccc3c1=O)C(=O)c1ccccc1-2 [Compound 81] | 7877048 | – | –
6 | NCCCCCCn1c2c(c3ccccc3c1=O)C(=O)c1ccccc1-2 [Compound 82] | 9397620 | – | –
7 | O=C1c2ccccc2-c2c1c1ccc([N+](=O)[O-])cc1c(=O)n2CCCCO [Compound 120, 6-(4-Hydroxybutyl)-3-nitro-5H-indeno[1,2-c]isoquinoline-5,11(6H)-dione] | – | inactive | –
8 | CN(C)CCCn1c2c(c3ccc(N)cc3c1=O)C(=O)c1ccccc1-2 [Compound 121, 3-Amino-6-(3-(dimethylamino)propyl)-5H-indeno[1,2-c]isoquinoline-5,11(6H)-dione] | 2011978 | high activity | –
9 | Cl.NCCCn1c2c(c3ccc(N)cc3c1=O)Cc1ccccc1-2 [Compound 124, 3-Amino-6-(3-aminopropyl)-6,11-dihydro-5H-indeno[1,2-c]isoquinolin-5-one] | 1422175 | good activity | –
10 | CNCCCn1c2c(c3ccc([N+](=O)[O-])cc3c1=O)C(=O)c1ccccc1-2 [Compound 125] | – | detrimental for activity | Max IR: maximum induction ratio observed (human RXRα): NA (NA: Max IR not determined because IR < 2.)
11 | CNCCCn1c2c(c3ccc(N)cc3c1=O)C(=O)c1ccccc1-2 [Compound 126] | 2155086 | high activity | –
12 | N#Cc1ccc2c3c(n(CCCn4ccnc4)c(=O)c2c1)-c1ccccc1C3=O [Compound 127] | – | inactive; also recorded: lack of activity | –
13 | N#Cc1ccc2c3c(n(CCCN4CCOCC4)c(=O)c2c1)-c1ccccc1C3=O [Compound 128] | – | inactive; also recorded: lack of activity | –
14 | CN(C)CCCn1c2c(c3ccc(C#N)cc3c1=O)C(=O)c1ccccc1-2 [Compound 129] | – | active | –
15 | CC(=O)Nc1ccc2c3c(n(CCCN)c(=O)c2c1)-c1ccccc1C3=O [Compound 131] | 4875144 | – | –
16 | CC(=O)Nc1ccc2c3c(n(CCCO)c(=O)c2c1)-c1ccccc1C3=O [Compound 132] | – | inactive | % Cell Survival (COS-1 cells; Table 7): 90.6%; Max IR: maximum induction ratio observed (human RXRα): NA (NA: Max IR not determined because IR < 2.)
17 | O=C1c2ccccc2-c2c1c1ccc([N+](=O)[O-])cc1c(=O)n2CCCCl [Compound 133] | – | inactive | –
18 | [N-]=[N+]=NCCCn1c2c(c3ccc([N+](=O)[O-])cc3c1=O)C(=O)c1ccccc1-2 [Compound 134] | – | inactive | –
19 | NCCCn1c2c(c3ccc([N+](=O)[O-])cc3c1=O)C(=O)c1ccccc1-2 [Compound 135] | – | detrimental for activity | Max IR: maximum induction ratio observed (human RXRα): NA (NA: Max IR not determined because IR < 2.)
20 | CC(C)(C)OC(=O)NCCCn1c2c(c3ccc(N)cc3c1=O)C(=O)c1ccccc1-2 [Compound 141] | – | inactivated | –
21 | CC(=O)NCCCn1c2c(c3ccc([N+](=O)[O-])cc3c1=O)C(=O)c1ccccc1-2 [Compound 143] | – | detrimental for activity | –
22 | CC(=O)NCCCn1c2c(c3ccc(N)cc3c1=O)C(=O)c1ccccc1-2 [Compound 144] | – | significantly reduced the IR | –
23 | O=C1c2ccccc2-c2c1c1ccc([N+](=O)[O-])cc1c(=O)n2CCCO [Compound 145] | – | inactive | –
24 | CN(C)c1ccc2c3c(n(CCCN)c(=O)c2c1)-c1ccccc1C3=O [Compound 149] | – | inactive | Max IR: maximum induction ratio observed (human RXRα): NA (NA: Max IR not determined because IR < 2.)
25 | O=C1c2ccccc2-c2c1c1ccccc1c(=O)n2CCCO [Compound 151] | – | inactive | Max IR: maximum induction ratio observed (human RXRα): NA (NA: Max IR not determined because IR < 2.)
26 | COc1cc2c3c(n(CCCN)c(=O)c2cc1OC)-c1ccc(F)cc1C3=O [Compound 160] | – | – | Max IR: maximum induction ratio observed (human RXRα): NA (NA: Max IR not determined because IR < 2.)
